In series [1] the target is T1, Gastrin/cholecystokinin type B receptor (Homo sapiens, UniProt P32239).
T1 sequence (P32239 whole entry): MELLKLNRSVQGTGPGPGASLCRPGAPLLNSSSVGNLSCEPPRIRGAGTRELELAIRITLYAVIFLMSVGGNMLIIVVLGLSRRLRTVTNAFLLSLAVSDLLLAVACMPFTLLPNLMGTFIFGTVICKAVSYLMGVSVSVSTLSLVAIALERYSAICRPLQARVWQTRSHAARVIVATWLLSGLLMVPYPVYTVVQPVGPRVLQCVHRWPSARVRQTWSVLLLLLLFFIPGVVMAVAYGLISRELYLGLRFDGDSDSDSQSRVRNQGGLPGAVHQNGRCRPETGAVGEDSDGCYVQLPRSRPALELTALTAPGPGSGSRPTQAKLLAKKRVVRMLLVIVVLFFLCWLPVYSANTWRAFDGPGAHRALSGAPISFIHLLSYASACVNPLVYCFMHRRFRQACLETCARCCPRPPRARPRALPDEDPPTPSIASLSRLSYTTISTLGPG
The experiment in a line: (§1) Displacement of Eu-DTPA-PEGO-CCK4 from human cholecystokinin 2 receptor overexpressed in HEK-293 cells co-expressing human MC4R after 1 hr by time resolved fluorescence-based competition binding assay. In kind it is cell-based, HEK293. The essentials: (§2)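 HEK-293 cells engineered to co-express hCCK2R and hMC4R, grown in DMEM/10% FBS with zeocin and geneticin, seeded 240,000 per well in six-well plates. Each well received binding buffer (DMEM, HEPES, BSA, 1,10-phenanthroline, leupeptin, bacitracin, pH 7.4) containing 15 nM Eu probe plus competitor at 10^-12 to 10^-5 M. Incubation 1 h at 37 °C, then scraping, three washes, Enhancement Solution 1 h at 37 °C, Eu TRF read.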

Series [2] can be described thus: Retention time of the compound by reverse phase HPLC analysis. In kind it is physicochemical.
Series [3] addresses T2, Gastrin/cholecystokinin type B receptor (Homo sapiens) (UniProt P32239).
T2 sequence (whole entry): T1 sequence (P32239 whole entry)
The experiment in a line: Displacement of Eu-DTPA-PEGO-CCK4 from human cholecystokinin 2 receptor overexpressed in HEK-293 cells co-expressing human MC4R after 1 hr by time resolved fluorescence-based competition binding assay relative to acetylated […]. In kind it is cell-based. The following applies: HEK293.

The nature of series [4]: Retention time of the compound by analytical HPLC method. In kind it is physicochemical.
Series [5] has as its target T2, Gastrin/cholecystokinin type B receptor (Homo sapiens). The description is as §1. It counts as cell-based. The note with it: HEK293. The essentials:
as §2

Active and inactive are the calls of the source. The calls are words filed in the database; no cut-off is given here. Where a SMILES comes first, the peptide text is derived from it. [ ]: non-standard residue; d: D form. The star is where a group is joined. Hexanoyl(6-N3) = [N-]=[N+]=NCCCCCC(=O)*; Azidoacetyl = [N-]=[N+]=NCC(=O)*; X1 = C#CCCCCOCCOCCOCCOCCOCC(=O)*; Nle = CCCC[C@H](N)C(=O)O

In series [1], `CCCC[C@H](NC(=O)[C@H](Cc1c[nH]c2ccccc12)NC(=O)Cn1cc(CN(Cc2cn(CC(=O)N[C@@H](Cc3c[nH]c4ccccc34)C(=O)N[C@@H](CCCC)C(=O)N[C@@H](CC(=O)O)C(=O)N[C@@H](Cc3ccccc3)C(N)=O)nn2)Cc2cn(CC(=O)N[C@@H](Cc3c[nH]c4ccccc34)C(=O)N[C@@H](CCCC)C(=O)N[C@@H](CC(=O)O)C(=O)N[C@@H](Cc3ccccc3)C(N)=O)nn2)nn1)C(=O)N[C@@H](CC(=O)O)C(=O)N[C@@H](Cc1ccccc1)C(N)=O` displayed a Ki of 1.2 nM. The figures for the Retention_time in series [2] and in series [4] were 15.1 min and 21.18 min, respectively. Besides, the Ratio in series [3] worked out at 5.
`C#CCCCCOCCOCCOCCOCCOCC(=O)N[C@@H](Cc1c[nH]c2ccccc12)C(=O)N[C@@H](CCCC)C(=O)N[C@@H](CC(=O)O)C(=O)N[C@@H](Cc1ccccc1)C(N)=O` (X1-W[Nle]DF-NH2) returned a Retention_time in series [2] of 16.9 min.
For `CCCC[C@H](NC(=O)[C@H](Cc1c[nH]c2ccccc12)NC(=O)CCCCCn1cc(COc2cc(OCc3cn(CCCCCC(=O)N[C@@H](Cc4c[nH]c5ccccc45)C(=O)N[C@@H](CCCC)C(=O)N[C@@H](CC(=O)O)C(=O)N[C@@H](Cc4ccccc4)C(N)=O)nn3)cc(OCc3cn(CCCCCC(=O)N[C@@H](Cc4c[nH]c5ccccc45)C(=O)N[C@@H](CCCC)C(=O)N[C@@H](CC(=O)O)C(=O)N[C@@H](Cc4ccccc4)C(N)=O)nn3)c2)nn1)C(=O)N[C@@H](CC(=O)O)C(=O)N[C@@H](Cc1ccccc1)C(N)=O`, affinity in series [1] was put at a Ki of 3.7 nM. Moreover, the Retention_time in series [2] was 16.6 min; in series [4], 22.42 min. In addition, the Ratio in series [3] worked out at 2.
For the molecule `NC(=O)[C@H](CO)NC(=O)CCCCCn1cc(COc2cc(OCc3cn(CCCCCC(=O)N[C@@H](CO)C(N)=O)nn3)cc(OCc3cn(CCCCCC(=O)N[C@@H](CO)C(N)=O)nn3)c2)nn1`, the inhibition result in series [5] was “inactive”.
Same read-out and setting: for `NC(=O)[C@H](CO)NC(=O)CCCCCn1cc(CN(Cc2cn(CCCCCC(=O)N[C@@H](CO)C(N)=O)nn2)Cc2cn(CCCCCC(=O)N[C@@H](CO)C(N)=O)nn2)nn1` the value was “inactive”.
As for `CCCC[C@H](NC(=O)[C@H](Cc1c[nH]c2ccccc12)NC(=O)COCCOCCOCCOCCOCCCCc1cn(CCCCCCOc2cc(OCCCCCCn3cc(CCCCOCCOCCOCCOCCOCC(=O)N[C@@H](Cc4c[nH]c5ccccc45)C(=O)N[C@@H](CCCC)C(=O)N[C@@H](CC(=O)O)C(=O)N[C@@H](Cc4ccccc4)C(N)=O)nn3)cc(OCCCCCCn3cc(CCCCOCCOCCOCCOCCOCC(=O)N[C@@H](Cc4c[nH]c5ccccc45)C(=O)N[C@@H](CCCC)C(=O)N[C@@H](CC(=O)O)C(=O)N[C@@H](Cc4ccccc4)C(N)=O)nn3)c2)nn1)C(=O)N[C@@H](CC(=O)O)C(=O)N[C@@H](Cc1ccccc1)C(N)=O`, affinity in series [1] was put at a Ki of 30 nM. Also, the Retention_time in series [2] was 19.8 min; in series [4], 25.12 min. The Ratio in series [3] came out at 0.2.
For `CCCC[C@H](NC(=O)[C@H](Cc1c[nH]c2ccccc12)NC(C)=O)C(=O)N[C@@H](CC(=O)O)C(=O)N[C@@H](Cc1ccccc1)C(N)=O` (Ac-W[Nle]DF-NH2) the same measures were 6.1 nM, 13.3 min, 17.47 min and 1.
On to `CCCC[C@H](NC(=O)[C@H](Cc1c[nH]c2ccccc12)NC(=O)CN=[N+]=[N-])C(=O)N[C@@H](CC(=O)O)C(=O)N[C@@H](Cc1ccccc1)C(N)=O` (Azidoacetyl-W[Nle]DF-NH2), for which the Retention_time in series [2] was 14.6 min.
Consider `CCCC[C@H](NC(=O)[C@H](Cc1c[nH]c2ccccc12)NC(=O)COCC(=O)NCCCOCCOCCOCCCNC(=O)CN(CCN(CCN(CC(=O)O)CC(=O)O)CC(=O)O)CC(=O)O)C(=O)N[C@@H](CC(=O)O)C(=O)N[C@@H](Cc1ccccc1)C(N)=O`, for which the Retention_time in series [2] is reported as 22.9 min.
Same read-out and setting: for `CCCC[C@H](NC(=O)[C@H](Cc1c[nH]c2ccccc12)NC(=O)CCCCCN=[N+]=[N-])C(=O)N[C@@H](CC(=O)O)C(=O)N[C@@H](Cc1ccccc1)C(N)=O` ({Hexanoyl(6-N3)}-W[Nle]DF-NH2) the value was 17.7 min.
